Experimental data as given in ChEMBL document CHEMBL1133681, “Synthesis and opioid receptor affinity of a series of 2, 4-diaryl-substituted 3,7-diazabicylononanones” (J Med Chem, 2000).
“And” between values parts separate entries of the source, which are not always exact repeats. Equal entries are not always repeated.

Tests used:
[1] = target: Mu-type opioid receptor (Rattus norvegicus) (UniProt P33535); assay: Inhibition against [3H]naloxone opioid receptor mu 1 in rat brain membranes at 1 umol/L.; format: cell membranes
Mu-type opioid receptor (Rattus norvegicus), sequence (P33535 whole entry): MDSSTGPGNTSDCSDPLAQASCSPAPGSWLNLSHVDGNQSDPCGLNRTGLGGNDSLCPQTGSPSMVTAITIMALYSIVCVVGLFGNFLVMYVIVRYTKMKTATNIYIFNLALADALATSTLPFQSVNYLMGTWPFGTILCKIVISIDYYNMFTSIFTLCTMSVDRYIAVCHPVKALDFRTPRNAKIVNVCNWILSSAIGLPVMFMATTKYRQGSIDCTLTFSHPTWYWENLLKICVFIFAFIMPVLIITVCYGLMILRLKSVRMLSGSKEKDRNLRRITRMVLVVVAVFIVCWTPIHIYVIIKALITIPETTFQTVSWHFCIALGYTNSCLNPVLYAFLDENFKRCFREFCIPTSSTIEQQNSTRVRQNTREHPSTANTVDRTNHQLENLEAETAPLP
How it was run: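 Rat brain membranes (without cerebellum); 1 nM [3H]naloxone; preincubation 37 °C 40 min; incubation 50 mM Tris-HCl pH 7.4, 25 °C 30 min; nonspecific binding with 10^-5 M naloxone; triplicate, GF/B filtration, three ice-cold washes, scintillation counting.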

[2] = target: T1, Kappa-type opioid receptor (Homo sapiens, UniProt P41145); assay: (§1) Inhibition against [3H]diprenorphine human Opioid receptor kappa 1 at 10 umol/L
T1 sequence (P41145 whole entry): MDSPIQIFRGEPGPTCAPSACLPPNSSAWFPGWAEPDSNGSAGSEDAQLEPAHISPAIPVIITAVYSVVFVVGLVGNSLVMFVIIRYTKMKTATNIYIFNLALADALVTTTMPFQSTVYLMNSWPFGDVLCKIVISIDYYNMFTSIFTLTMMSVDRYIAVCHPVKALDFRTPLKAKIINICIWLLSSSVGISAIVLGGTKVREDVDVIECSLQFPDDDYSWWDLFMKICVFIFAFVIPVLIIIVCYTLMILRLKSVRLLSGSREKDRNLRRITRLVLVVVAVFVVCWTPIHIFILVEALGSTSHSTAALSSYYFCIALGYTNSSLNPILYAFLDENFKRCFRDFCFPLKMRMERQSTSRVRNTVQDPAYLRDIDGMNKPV

[3] = target: Delta-type opioid receptor (Rattus norvegicus) (UniProt P33533); assay: Inhibition against [3H]D-Ala-deltorphin opioid receptor delta 2 in rat brain membranes at 1 umol/L.; format: cell membranes
Delta-type opioid receptor (Rattus norvegicus), sequence (P33533 whole entry): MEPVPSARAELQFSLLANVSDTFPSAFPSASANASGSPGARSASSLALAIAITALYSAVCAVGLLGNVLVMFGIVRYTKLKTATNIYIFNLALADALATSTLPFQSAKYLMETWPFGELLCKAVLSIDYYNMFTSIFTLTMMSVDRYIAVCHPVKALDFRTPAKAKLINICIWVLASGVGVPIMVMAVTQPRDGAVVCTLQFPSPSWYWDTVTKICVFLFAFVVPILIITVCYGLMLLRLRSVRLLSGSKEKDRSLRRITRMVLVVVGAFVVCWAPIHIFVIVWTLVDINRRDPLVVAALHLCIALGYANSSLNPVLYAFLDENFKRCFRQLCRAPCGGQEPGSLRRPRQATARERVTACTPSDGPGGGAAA
How it was run: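 Rat brain membranes (without cerebellum, pons, medulla oblongata); 1 nM [3H]-D-Ala-deltorphine; no preincubation; 50 mM Tris-HCl pH 7.4 with BSA and 4.5 mM MgCl2; 37 °C 90 min; nonspecific binding with 10^-5 M naloxone; triplicate, GF/B filtration, scintillation counting.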

[4] = target: Delta-type opioid receptor (Rattus norvegicus) (UniProt P33533); assay: Inhibition against [3H]DPDPE Opioid receptor delta 1 in rat brain membranes at 1 umol/L; format: cell membranes
How it was run: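 Rat brain membranes (without cerebellum, pons, medulla oblongata); 0.25 nM [3H]Cl-DPDPE; preincubation 25 °C 30 min; 50 mM Tris-HCl pH 7.4 with BSA, 45 μM PMSF, 4.5 mM MgCl2; 25 °C 240 min; nonspecific binding with 10^-3 M naloxone; triplicate, filtration, scintillation counting.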

[5] = Acid dissociation constant was measured in experiment 1; format: ADME; details: read-out: pKa1
[6] = target: T1, Kappa-type opioid receptor; assay: Inhibition against [3H]diprenorphine human Opioid receptor kappa 1 […] at 10 umol/L; format: cell membranes
[7] = Acid dissociation constant was measured in experiment 2; format: ADME; details: read-out: pKa2
[8] = target: T1, Kappa-type opioid receptor; assay: as §1; remark: listed apart in the source
[9] = target: T1, Kappa-type opioid receptor; assay: Inhibition against [3H]diprenorphine human Opioid receptor kappa 1
[10] = Acid dissociation constant was measured in experiment 4; format: ADME; details: read-out: pKa4
[11] = Acid dissociation constant was measured in experiment 3; format: ADME; details: read-out: pKa3
[12] = target: Kappa-type opioid receptor (Rattus norvegicus) (UniProt P34975); assay: Inhibition against [3H]-CI 977 rat Opioid receptor kappa 1 at 10 umol/L
Kappa-type opioid receptor (Rattus norvegicus), sequence (P34975 whole entry, looked up): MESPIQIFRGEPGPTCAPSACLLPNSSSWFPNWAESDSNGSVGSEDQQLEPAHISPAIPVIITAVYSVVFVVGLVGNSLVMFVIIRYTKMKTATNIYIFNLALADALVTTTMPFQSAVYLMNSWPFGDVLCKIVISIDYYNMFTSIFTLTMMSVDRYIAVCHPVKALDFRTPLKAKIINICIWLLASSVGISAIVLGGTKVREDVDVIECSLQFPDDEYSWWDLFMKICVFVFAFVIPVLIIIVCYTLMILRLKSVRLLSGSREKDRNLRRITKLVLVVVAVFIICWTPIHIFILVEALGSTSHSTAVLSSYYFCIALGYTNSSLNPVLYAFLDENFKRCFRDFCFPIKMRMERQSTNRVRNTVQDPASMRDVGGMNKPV

[13] = target: Kappa-type opioid receptor (Mus musculus) (UniProt P33534); assay: Antinociceptive activity evaluated against Opioid receptor kappa 1 in mice by tail-flick assay (administered intravenously)
Kappa-type opioid receptor (Mus musculus), sequence (P33534 whole entry): as the sequence (P34975 whole entry, looked up) above, with E11D, A17S, P51S, V308A counted along it
How it was run: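 Male NMRI mice (23-26 g), group-housed, ~22 °C, 12-h light-dark cycle; food and water withdrawn during testing; compound given iv; tail-flick response; ED50 derived.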

[14] = target: Kappa-type opioid receptor (Mus musculus) (UniProt P33534); assay: Antinociceptive activity evaluated against Opioid receptor kappa 1 in mice by writhing test (administered intravenously)
How it was run: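 Male NMRI mice (31-37 g); writhing induced by ip 0.35 mL of 0.02% phenylquinone; writhes counted 5–20 min after phenylquinone; food and water withdrawn during test; compound given iv; ED50 derived.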

[15] = target: T1, Kappa-type opioid receptor; assay: Inhibition against [3H]diprenorphine human Opioid receptor kappa 1 at 10 uM/L

| Compound | inhibition [1] | inhibition [3] | inhibition [8] | also measured |
| --- | --- | --- | --- | --- |
| CN1CC2(C(=O)O)C(=O)C(C(=O)O)(C1)C(c1ccccc1)N(C)C2c1ccccc1 (stereo unspecified) | 14.5% | -1.6% | – | Ki [2]: 210 nM; inhibition [4]: -0.3% |
| COC(=O)C12CN(C)CC(C(=O)OC)(C1=O)C(c1ccc(F)cc1)N(C)C2c1ccc(F)cc1 (stereo unspecified) | 10.1% | 0.4% | – | Ki [2]: 140 nM |
| COC(=O)C12CN(C)CC(C(=O)OC)(C1=O)C(c1cccc(Cl)c1)N(C)C2c1cccc(Cl)c1 (stereo unspecified) | 8.8% | – | – | pKa [5]: 10.6; inhibition [6]: 42.3%; pKa [7]: 9.51; inhibition [4]: -0.8% |
| COC(=O)C12CN(C)CC(C(=O)OC)(C1=O)C(c1ccnc3ccccc13)N(C)C2c1ccnc2ccccc12 (stereo unspecified) | -7.1% | 1.2% | 25.8% | – |
| COC(=O)C12CN(C)CC(C(=O)OC)(C1=O)C(c1cccc(F)c1)N(C)C2c1cccc(F)c1 (stereo unspecified) | 5% | 3.2% | – | pKa [5]: 13.1; pKa [7]: 10.7; Ki [9]: 26 nM |
| COC(=O)C12CN(C)CC(C(=O)OC)(C1=O)C(c1cccc3ccccc13)N(C)C2c1cccc2ccccc12 (stereo unspecified) | – | 1.8% | 7.8% | – |
| COC(=O)C12CN(C)CC(C(=O)OC)(C1=O)C(c1cccc(O)c1)N(C)C2c1cccc(O)c1 (stereo unspecified) | 35.6% | – | – | pKa [10]: 9.21; pKa [5]: 10.3; pKa [11]: 9.12; pKa [7]: 7.97; inhibition [4]: 27% |
| COC(=O)C12CN(C)CC(C(=O)OC)(C1=O)C(c1ccc([N+](=O)[O-])cc1)N(C)C2c1ccc([N+](=O)[O-])cc1 (trans isomer) | 4.8% | -4% | – | inhibition [12]: 27.8% |
| COC(=O)C12CN(C)CC(C(=O)OC)(C1=O)C(c1cccc(C)c1)N(C)C2c1cccc(C)c1 (stereo unspecified) | -5.9% | – | – | inhibition [4]: 3.4% |
| COC(=O)C12CN(C)CC(C(=O)OC)(C1=O)C(c1ccc3ccccc3c1)N(C)C2c1ccc2ccccc2c1 (stereo unspecified) | – | -2.1% | 18.6% | – |
| COC(=O)C12CN(C)CC(C(=O)OC)(C1=O)C(c1ccc(Cl)cc1)N(C)C2c1ccc(Cl)cc1 (stereo unspecified) | 2.2% | -2.1% | 63% | – |
| COC(=O)C12CN(C)CC(C(=O)OC)(C1=O)C(c1ccc(C#N)cc1)N(C)C2c1ccc(C#N)cc1 (stereo unspecified) | 5.6% | 3.2% | 17.2% | – |
| COC(=O)C12CN(C)CC(C(=O)OC)(C1=O)C(c1cccc([N+](=O)[O-])c1)N(C)C2c1cccc([N+](=O)[O-])c1 (stereo unspecified) | – | -7.9% | 10% | inhibition [4]: 14% |
| COC(=O)C12CN(C)CC(C(=O)OC)(C1=O)C(c1cccc(OC)c1)N(C)C2c1cccc(OC)c1 (stereo unspecified) | – | -1.6% | 52.2% | – |
| CCOC(=O)C12CN(C)CC(C(=O)OCC)(C1=O)C(c1cccc([N+](=O)[O-])c1)N(C)C2c1cccc([N+](=O)[O-])c1 (stereo unspecified) | 2.3% | 6.1% | – | inhibition [12]: 5.9% |
| CCOC(=O)C12CN(C)CC(C(=O)OCC)(C1=O)C(c1cccc(O)c1)N(C)C2c1cccc(O)c1 (stereo unspecified) | 10.5% | 6.9% | 92.7% | – |
| COC(=O)C12CN(C)CC(C(=O)OC)(C1=O)C(c1ccncc1)N(C)C2c1ccncc1 (stereo unspecified) | 3.1% | -9% | 12.5% | – |
| COC(=O)C12CN(C)CC(C(=O)OC)(C1=O)C(c1cccc(C#N)c1)N(C)C2c1cccc(C#N)c1 (stereo unspecified) | 9.3% | 5% | 35.5% | – |
| CCOC(=O)C12CN(C)CC(C(=O)OCC)(C1=O)C(c1ccc(Cl)cc1)N(C)C2c1ccc(Cl)cc1 (stereo unspecified) | -5% | 1.8% | – | Ki [9]: 1980 nM |
| COC(=O)C12CN(C)CC(C(=O)OC)(C1=O)C(c1ccccc1[N+](=O)[O-])N(C)C2c1ccccc1[N+](=O)[O-] (stereo unspecified) | 2.9% | -1.1% | 3.4% | – |
| COC(=O)C12CN(C)CC(C(=O)OC)(C1=O)C(c1cccnc1)N(C)C2c1cccnc1 (stereo unspecified) | 30.7% | 1.1% | 54.8% | – |
| COC(=O)C12CN(C)CC(C(=O)OC)(C1=O)C(c1ccc(OC)cc1)N(C)C2c1ccc(OC)cc1 (stereo unspecified) | 26.5% | 3% | – | pKa [5]: 9.05; Ki [2]: 18 nM; pKa [7]: 5.51 |
| COC(=O)C12CN(C)CC(C(=O)OC)(C1=O)C(c1ccc3ccccc3n1)N(C)C2c1ccc2ccccc2n1 (stereo unspecified) | 36.6% | 11.8% | – | Ki [9]: 190 nM |
| COC(=O)C12CN(C)CC(C(=O)OC)(C1=O)C(c1ccccc1F)N(C)C2c1ccccc1F (stereo unspecified) | -9.2% | 1.5% | 47.7% | – |
| COC(=O)C12CN(C)CC(C(=O)OC)(C1=O)C(c1ccccn1)N(C)C2c1ccccn1 (stereo unspecified) | 32.4% and 20% and 37.6% | -5.9% and -6.6% | 65% and 62.6% | ED50 [13]: 6.7 mg/kg; pKa [10]: 2.03; pKa [11]: 3.47; ED50 [14]: 1.05 mg/kg; inhibition [15]: 61.7%; inhibition [4]: 5% |
| COC(=O)C12CN(C)CC(C(=O)OC)(C1=O)C(c1ccccc1Cl)N(C)C2c1ccccc1Cl (stereo unspecified) | 2.7% | 1.9% | 65.4% | – |
| COC(=O)C12C[N+](C)(C)CC(C(=O)OC)(C1=O)C(c1ccccn1)N(C)C2c1ccccn1 (stereo unspecified) | 29.2% | 3.3% | – | inhibition [12]: 96.4% |
| COC(=O)C12CN(C)CC(C(=O)OC)(C1=O)C(c1ccc(O)cc1)N(C)C2c1ccc(O)cc1 (stereo unspecified) | 14.2% | 7.3% | 8.4% | – |
| COC(=O)C12CN(C)CC(C(=O)OC)(C1=O)C(c1ccc(Cl)c(Cl)c1)N(C)C2c1ccc(Cl)c(Cl)c1 (stereo unspecified) | 6.1% | -5.3% | 38.9% | – |
| COC(=O)C12CN(C)CC(C(=O)OC)(C1=O)C(c1ccc([N+](=O)[O-])cc1)N(C)C2c1ccc([N+](=O)[O-])cc1 (stereo in doubt) | 4.6% | -3.1% | – | – |
